# Only a selection was taken, and hits are over-represented in it overall.
# PGC1a Ac signal: raises PGC1a acetylation signal in U2OS cells | activation, % at 15.6 µM | 0.21% of 350,000 active | U2OS PGC1a acetylation AlphaScreen, overnight | AID 651723;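 active = every replicate reaching activation of at least 50%, whatever the mean replicate activation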;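 note: hits raise the AlphaScreen acetylation signal above neutral controls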
#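 System – flag-PGC1a/GCN5 U2OS cells · Quantity – 7000 U2OS cells per well · Signal – AlphaScreen proximity luminescence, anti-acetyl-lysine antibody · Schedule – overnight compound treatment, 37 °C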
# A number is an active result; 0 = inactive.
SMILES,PGC1a Ac signal
COc1ccc(N=C2SCC(c3ccc(C)cc3)=NN2CCO)cc1,0
Cc1cc(C)cc(N(CC(=O)NC2CC3CCC2C3)S(C)(=O)=O)c1 (stereo unspecified),82.6
CC1(Cc2cc(Cl)ccc2C(F)(F)F)C(=O)Nc2ccc(S(=O)(=O)NC3CCCCC3)cc21 (stereo unspecified),85.7
CCOC(=O)N1C/C(=C\c2ccccc2)C(=O)/C(=C/c2ccccc2)C1,497.4
Cc1cc(OCC(=O)NNC(=O)c2cnccn2)cc(C)c1Cl,0
O=C(Oc1ccc[nH]c1=O)c1cc([N+](=O)[O-])cc([N+](=O)[O-])c1,0
Cc1oc2c(c1C(=O)c1ccccc1)C(=O)C(=O)c1ccccc1-2,0
O=C(NC(=S)N1CCN(Cc2ccccc2)CC1)c1cccnc1,0
COc1cc(CNCCN2CCOCC2)ccc1OCc1ccc(Cl)cc1Cl,0
O=C/C=C/c1ccc(-c2ccccc2)cc1,73.8
CCCOC1CCCN(C(=O)c2cc(Cl)c(Cl)cc2C(=O)O)C1 (stereo unspecified),86.6
CCOC(=O)c1c(CN2CCN(CC#N)CC2)n(C)c2cc(Br)c(OC)cc12,68.5
CCOCCCNC(=O)c1ccccc1SC,0
COc1ccc(C2c3c(-c4ccccc4O)n[nH]c3C(=O)N2CCc2ccc(OC)c(OC)c2)cc1 (stereo unspecified),63
COc1ccc(NC(=O)[C@H](Cc2c[nH]c3ccccc23)NC(=O)[C@@H]2Cc3ccccc3CN2)cc1,0
CC1(C)CC(NC(=S)NC(=O)c2cc(Br)ccc2Cl)CC(C)(C)N1,225.6
O=Nc1c2nc3ccccc3n(O)c-2c2ccccc12,61
Cc1cccc(N2CCN(CC3CCCCC3)CC2)c1C,0
O=C(NC1=NCCS1)C1CC(=O)N(c2ccccc2)C1 (stereo unspecified),68.0
CC(C)C[C@H]1CNC(=S)N1CC1CCCN1C[C@H](Cc1ccccc1)N1C[C@H](Cc2ccc(O)cc2)N(CC2CCCCCC2)C1=S (stereo partly specified),0
O=C(N/N=C/C(Br)=C\c1ccccc1)c1n[nH]c2c1CCC2,91
COCC(=O)Nc1ccc2c(c1)OC[C@@H](C)N(C(=O)c1ccccn1)C[C@@H](C)[C@@H](OC)CN(C)C2=O,0
CC(=O)c1ccc(NC(=O)c2ccc([N+](=O)[O-])o2)cc1,101.5
CCOc1ccc(S(=O)(=O)N(C)c2ccc(OCC(=O)N3c4ccc(C)cc4C4CN(C)CCC43)cc2)cc1 (stereo unspecified),0
C[C@@H]1CCCCO[C@H](CN(C)Cc2ccc(Cl)c(Cl)c2)[C@H](C)CN([C@@H](C)CO)C(=O)c2cc(NC(=O)Nc3ccc(F)cc3)ccc2O1,0
SMILES,PGC1a Ac signal
COc1ccc(C(=O)Nc2cc(Cl)ccc2-n2cncn2)c(OC)c1OC,0
CCS(=O)(=O)Nc1ccc2c(c1)C(=O)N(C)C[C@@H](OC)[C@H](C)CN(Cc1ccccn1)[C@@H](C)CO2,0
O=[N+]([O-])c1ccc(N2CCN(CC3CCCCC3)CC2)cc1,63
Fc1ccc(/C=N/N2CCCCC2)c(F)c1,0
Cc1cc(C(=O)NNC(=S)NCc2ccccc2)no1,0
O=C(CCl)Nc1ccc(N=Nc2ccccc2)cc1,101.3
OC[C@H]1[C@H](c2ccc(C#CC3CCCC3)cc2)[C@@H]2CN(CCC(F)(F)F)CCCCN12,65
Cc1ccccc1CS(=O)(=O)c1nnc([C@H](Cc2ccccc2)NC(=O)OC(C)(C)C)o1,0
O=C(Nc1ccc(F)cc1)N1CC(=O)N2[C@@H](CO)[C@@H](c3ccc(-c4ccccc4)cc3)[C@@H]2C1,0
O=C1CCN(S(=O)(=O)c2ccc(Cl)cc2)N1,63.1
CN1OC(COC(=O)c2ccccc2)CC1c1ccccc1 (stereo unspecified),0
NC1=C(Br)C(=O)c2ncccc2C1=O,0
C[C@@H]1CN([C@H](C)CO)C(=O)CCCn2cc(nn2)CO[C@H]1CN(C)C(=O)Nc1ccc(C(F)(F)F)cc1,0
COc1ccccc1-c1ccc([C@@H]2[C@@H](CO)N(C(C)=O)C23CN(C(C)=O)C3)cc1,0
CC(NC(=O)Nc1cccnc1)(C(F)(F)F)C(F)(F)F,62
COc1cc(C=C(C(C)=O)C(C)=O)ccc1O,0
CC(=O)n1nc2nc(C)cc(C)c2c1N,0
C[C@@H]1CCCCO[C@@H](CN(C)C(=O)c2ccncc2)[C@@H](C)CN([C@H](C)CO)C(=O)c2cc(NC(=O)CCCCCC(=O)Nc3ccccc3N)ccc2O1,0
Cc1ccc(-c2ccc(C3[C@@H]4CN(C(=O)Nc5ccc(C(F)(F)F)cc5)C[C@H]3N4)cc2)cc1 (stereo partly specified),0
O=C(c1ccco1)N1N=C(c2ccc(Cl)cc2)CC1(O)C(F)(F)F (stereo unspecified),0
CCOC(=O)CSc1nnc(-c2ccc(OC)cc2)n1CC,100
O=C(Cc1cccnc1)N1CC(=O)N2[C@H](CO)[C@@H](c3ccc(C#CC4CCCCC4)cc3)[C@H]2C1,0
Cc1ccc(CCC(=O)Nc2ccc(Cl)cc2)o1,0
